# Source: PubChem (Broad Institute)
# Calb FLC = C. albicans growth inhibition with fluconazole, primary screen, CaCi-2 strain, Alamar Blue fluorescence; C. albicans CaCi-2 (fluconazole-resistant clinical isolate) + fluconazole, 48 h; growth inhibition, % (no concentration beside the values); 0.57% of 300,000 active;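 active = growth inhibition above about 58% in most replicates, limit read from the data, passing the limit was not always enough; inconclusive = exactly half the replicates above a set limit; inactive = most replicates below a set limit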;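 note: all wells also contain fluconazole at 8 µg/ml as a sub-toxic cotreatment; 0% = median of DMSO wells and 100% = median of geldanamycin control wells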
# HIF act = HIF pathway transcriptional activators, primary screen, cell-based, U2OS HRE-luciferase, luminescence; U2OS HRE-luciferase reporter; normalized: DMSO 0%, desferrioxamine 100%; activation, % at 7.5 µM (by protocol); 0.32% of 300,000 active;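 active = mean activation of at least 10% of the iron chelator positive control signal, with at least half of replicates also reaching 10%; inconclusive = mean and replicate majority disagree about reaching 10%; inactive = mean and most replicates under 10%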
# T cruzi repl = inhibitors of intracellular T. cruzi growth, primary screen, luminescence, NIH3T3 host cells; T. cruzi beta-gal in NIH3T3, 90 h; inhibition, % (no concentration beside the values); 1.4% of 300,000 active; AID 1885, 2009;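 active = mean inhibition across valid replicates above about 55%, limit read from the data; inconclusive = mean below that limit but half or more replicates reach it; inactive = mean below it, under half of replicates reach it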;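 note: signal also drops with host cell toxicity which is not excluded here; 0% = plate median of DMSO wells and 100% = zero luminescence signal; higher percent means less beta-gal luminescence so fewer parasites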
#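 Material: NIH/3T3 host cells with β-galactosidase reporter T. cruzi; Input: 5,000 host fibroblasts per well; Medium: DMEM, 2% fetal bovine serum; Compound: 50 nL DMSO compound solution per well; Schedule: 3 h host attachment, then at least 90 h co-culture; Detection: luminescent β-galactosidase signal after 60 min lysis.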
# HSF1 inhib = HSF1 inhibitors in luciferase reporter cells, primary screen, cell-based, NIH3T3, luminescence | AID 2098, 2009 | NIH3T3-HGL HSE-luciferase, MG132-induced, luminescence 8 h; stronger effect = lower value | activity change, negative = inhibition, % at 7.5 µM (by protocol) | 0.77% of 300,000 active;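 active = more than half of replicate wells show activity change below -50%, luminescence cut by over half; inconclusive = some wells, but at most half, below -50%; inactive = no replicate well below -50%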;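 note: luciferase reports HSF-1 transcriptional activity via heat shock element; 0% = median of DMSO wells and -100% = zero luminescence signal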
# HSF-1 act = HSF-1 activators, primary screen, NIH3T3-HGL cells, MG132 stress, luminescence, single point. NIH3T3-HGL HSF-1 luciferase reporter, 8 h; 100% = twice DMSO control signal. 1.7% of 300,000 active. AID 504408, 2011. activation, % at 9 µM;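 active = mean replicate activation of at least 50% with a set share of replicates each reaching 50%; inconclusive = only one of those two conditions met; inactive = mean below 50% and too few replicates reaching it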;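 note: 0% = median of the neutral control wells and 100% = twice that signal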
# * hit, by the source's call; ? = inconclusive; / = no result shown. Most compounds without a hit are left out; they make up all but 4.4% or so of the library.
SMILES,Calb FLC,HIF act,T cruzi repl,HSF1 inhib,HSF-1 act
O=C(NC(NC(=S)Nc1c(Cl)cccc1Cl)C(Cl)(Cl)Cl)c1cccc([N+](=O)[O-])c1 (stereo not drawn),-1.3,0.2,58.6*,2.4,-3.5
Cn1c(SCc2ccc(Br)cc2)nnc1-c1ccccn1,8.2,1.0,1.4,18.0,13.5
CCCC1=Nc2cc(C(=O)NCCCN3CCOCC3)ccc2Sc2ccccc21,5.9,1.0,20.2,2.0,2.1
O=C1S/C(=C/c2ccc(N3CCOCC3)o2)C(=O)N1Cc1c(F)cccc1Cl,-7.7,0.0,36.4,94.2,102.3*
CCC12C(=O)C(CC)(C(c3ccccc3)=C1c1ccccc1)[C@@H]1C(=O)N(c3ccccc3)C(=O)C12 (stereo partly drawn),0.5,-0.2,34.9,4.2,-4.9
Cc1cccc(NC(=O)c2cc(-c3cc(C)ccc3O)n[nH]2)c1,20.0,-5.0,-8.4,55.2,103.6*
COc1cc(C(=O)Nc2nc(-c3ccc(F)cc3)cs2)ccc1OCC(=O)N1CCOCC1,7.5,-0.4,60.1*,5.0,29.0
CCN(C(=O)CSc1ncn[nH]1)C1CCCCC1,9.0,77.0*,-3.7,-2.6,-2.9
CCC(O)CC(C(=O)NNc1ccccc1)C(=O)NNc1ccccc1 (stereo not drawn),100.4*,-0.1,5.3,1.7,5.5
CC(=O)c1ccc(N2CCN(S(=O)(=O)c3ccc(-c4cc(C)no4)s3)CC2)cc1,35.4,0.5,-6.0,-2.2,1.8
Cc1ccc(OCCn2cc(/C=C/C(=O)O)c3ccccc32)cc1,6.4,-0.3,-11.4,-0.2,0.4
C=CCN1C(=S)CC(c2ccccc2)=Nc2ccccc21,12.2,-1.1,8.6,5.9,-8.6
CCN(c1ccccc1)S(=O)(=O)c1ccc(Cl)c(NC(=O)CN2C(=O)NC3(CCCC3)C2=O)c1,96.2*,-0.4,27.6,-1.3,9.4
COc1cc(C)ccc1OCc1cc(C(=O)N2CCN(C)C[C@@H]2c2ccccc2)no1,-1.6,6.1,3.5,17.8,14.3
CC(=O)/C=C/n1c(=S)oc2ccccc21,?,-5.2,21.5,110.5,141.4*
OC(c1ccccc1)(c1ccccc1)c1ccn[nH]1,-0.3,-0.9,2.9,-0.9,-4.3
CCC(C)c1ccc(NC(=S)NCc2ccccc2OC)cc1 (stereo not drawn),-14.9,-0.4,46.0,8.0,15.6
CC(Sc1nc2ccccc2s1)C(=O)Nc1nnc(C(C)C)s1 (stereo not drawn),13.9,0.2,-9.0,-63.1*,-70.8
COc1ccc(NC(=O)C2CCCN2C(=O)NC2CCCCC2)c(OC)c1 (stereo not drawn),-20.9,-0.2,0.7,-2.1,0.6
CC(C)C(NC(=O)c1ccc(F)cc1)C(=O)Nc1cccnc1 (stereo not drawn),3.6,0.2,4.0,-0.6,-3.5
O=C(CSC(=S)N1CCCCC1)Nc1ncc2c(n1)CCCC2=O,1.3,0.5,-0.3,-52.1*,-58.8
Cn1c(N)c(Sc2ccc([N+](=O)[O-])cc2)c(=O)n(C)c1=O,-5.0,0.1,-7.0,-5.2,2.9
C=CCn1c(SC(C)C(=O)NC2CC2)nnc1-c1ccoc1C (stereo not drawn),3.7,-0.3,-3.6,-2.1,-21.8
O=C(/C=C/c1ccc(Cl)cc1)Nc1ccccc1N1CCOCC1,-11.8,0.9,1.6,14.2,16.6
O=C(CNc1ccccc1F)N/N=C/C1CC=CCC1 (stereo not drawn),122.6*,/,/,/,/
SMILES,Calb FLC,HIF act,T cruzi repl,HSF1 inhib,HSF-1 act
Cc1sc(NC(=O)Cc2ccc3c(c2)OCO3)nc1-c1ccc2c(c1)CCN2C(=O)c1ccccc1F,-1.9,-0.7,56.1*,-18.5,-15.0
CC1CCN(C(=O)Cn2nnc(-c3ccc([N+](=O)[O-])cc3)n2)CC1,-4.6,0.5,1.4,-3.4,-6.4
COc1cc2c(cc1OC)C(C)N(S(=O)(=O)c1ccc(C)cc1)CC2 (stereo not drawn),12.6,-11.1,6.6,27.2,60.4*
Cc1ccc(O)c(C(=O)c2cnc3c(c2)c(-c2ccc(F)cc2)c(C#N)c(=O)n3C)c1,-38.8,0.0,2.0,33.5,63.0*
CCNC(=S)N/N=C/c1cn(Cc2ccc(F)cc2)c2ccccc12,-5.5,-0.3,43.0,19.6,35.8
Cn1c(C(=O)OC(C(=O)NC2CCCC2)c2ccncc2)cc2sccc21 (stereo not drawn),-1.9,0.0,20.2,0.6,6.5
O=C(Nc1ccc(-n2ccc(C(F)(F)F)n2)cc1)Nc1cccc(Cl)c1,-16.4,2.0,62.1*,8.4,11.6
CCc1ccc2oc(=O)cc(CN3CCN(Cc4ccccc4)CC3)c2c1,3.2,-0.8,61.4*,0.9,8.3
NC(=O)C1(N2CCCCC2)CCN(C(=S)Nc2ccc(S(N)(=O)=O)cc2)CC1,-8.2,-0.5,-1.1,-2.1,24.8
COC(=O)c1cc(S(=O)(=O)NCc2ccc(F)cc2)cn1C,2.9,-0.3,-3.3,-52.7*,-62.8
Cc1nc2ccccc2n1/N=C/c1ccc([N+](=O)[O-])s1,25.3,0.1,38.7,7.7,18.3
COc1ccccc1C(=O)COC(=O)Cn1c(C)csc1=O,0.4,0.2,-11.4,0.5,1.7
S=c1[nH]nc(-c2ccncc2)n1Cc1ccco1,-11.4,-0.1,-2.4,-69.2*,-76.1
Cc1cc(/C=N/n2c(COc3ccccc3)nc3ccccc3c2=O)c(O)c([N+](=O)[O-])c1,-13.3,14.5*,50.0,-1.1,2.8
COc1ccc(CN(Cc2cccnc2)S(=O)(=O)c2ccc(-n3cnnn3)c(C)c2)cc1OC,22.2,-0.3,78.2*,-0.6,-22.8
CCOc1ccc(CCNC(=O)CSc2cc(=O)n(C)c3ccccc23)cc1OCC,8.4,0.0,13.4,-2.0,-0.6
O=C(CSC(=S)N1CCCCC1)Nc1ncc2c(n1)CC(c1ccco1)CC2=O (stereo not drawn),3.9,-0.6,-11.6,2.5,8.9
C=CCNC(=O)c1ccccc1NC(=O)C1COc2ccccc2O1 (stereo not drawn),-0.3,-0.2,1.6,-6.0,-1.7
CC(C)Cc1ccc(CN2CCC(n3nccc3NC(=O)C3CCCC3)CC2)cc1,2.0,0.4,59.0*,-6.2,2.4
CCC1CCCCN1c1nc(-c2cccc(OC)c2O)nc2ccccc12 (stereo not drawn),0.5,0.2,51.9,2.5,2.8
Cc1ccc(CNC(=O)CSc2c3c(nc4ccc(Cl)cc24)CCCC3)o1,12.3,3.3,18.8,69.2,119.7*
CC(C)(C)SCCNS(=O)(=O)c1ccc(C#N)cc1,0.4,-0.3,-6.8,-4.6,7.9
COc1ccc(Nc2ncc(C#N)c(N)n2)c(OC)c1,-6.6,0.3,-0.7,-2.2,-0.9
CCOc1ccc2nc(SCC(=O)Nc3cc(C)on3)c(C)cc2c1,0.8,0.3,14.6,-19.1,-7.5
Cc1ccc(Nc2nc(-c3cccnc3)nc3ccccc23)cc1,1.9,2.0,51.8,-8.1,19.5
